The text below walks through data of the RNAGym collection of RNA variant scans (doi:10.1126/science.aae0568).

To fix the notation:
B1: tRNA (parent)
chain: GUUCCGUUGGCGUAAUGGUAACGCGUCUCCCUCCUAAGGAGAAGACUGCGGGUUCGAGUCCCGUACGGAACG

Fewer inactive variants are shown than the library holds. Where only a bound is given, the exact number is not on record here.

The variants in this series derive from B1. As to the kind of experiment: yeast fitness relative to wild type (ratio to wild type); higher = fitter; tRNA-Arg(CCU), competitive growth, 37 C, YPD. The gist of the method: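 Start and end populations of a pooled competition were compared by 100-nucleotide paired-end sequencing of gene amplicons. The Saccharomyces cerevisiae strains carried tRNA-Arg(CCU) gene variants at the native genomic locus, synthesised with a 3% per-site mutation rate at 69 sites, and competed in YPD at 37°C for 24 hours in six parallel replicates. Darwinian fitness relative to wild type was based on the change in genotype frequencies. Genotypes required ≥ 100 starting reads, and estimates < 0.5 were set to 0.5.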
Regarding GUGCCAUUGGCGUGAUGGUAACGCGUCUCCCUCCUAACGACAAGACUGCGGGUUCGCGUCCCGUACGGAACG [U3G G6A A14G G38C G41C A57C], the yeast fitness was 0.62.

For the variant GUGCCGUUGGCGUAAUGGUAACGCGUCUCCCUCCUAAGGAGAAGACUGCGGGUUCGAGUCCCGUAAGGAACG [U3G C66A], the yeast fitness was 0.591.

GUGCCGUUGGCGUAAUGGUAACGCGUCUCCCUCCUAAGGAGAAGACUGCGGGUUCGAGUCCCGUAGGGAACG [U3G C66G]: the yeast fitness was determined as 0.712.

On to GUGCCGUUGGCGUAAUGGUAACGCGUCUCCCUCCCAAGGAGAUGACUGCGGGUACGCGUCCCGUACGGAACG [U3G U35C A43U U54A A57C], for which the yeast fitness is at most 0.5.

For GUGCCGUUGGCGUAAUGGUAACGCGUCUCCCUCGUAAGGAGAAGACUGCGGGUUCGAGUCCUGUACGGAACG [U3G C34G C62U], the yeast fitness was at most 0.5.

On to GUGCCGAUAGCGUAAUGGUAACGCGUCUCCCUCCUAAGGAGAAGACUGCGGGUUCGAGUCCCGUACGGAACG [U3G U7A G9A], for which the yeast fitness was at most 0.5.

For GUGCCGUUGGCGUAAUGGUAACGCGACUACCUCAUAAAGAGAAGACUGCGGGUUCGAGUCCCGUACCGAACG [U3G U26A C29A C34A G38A G67C], the yeast fitness was found to be 0.712.

For GUGCCGUUGGCGUAAUGGUAACGCGUCUCUCUCCUAAGGAGAAGACUACGGGUUCGAGUCCCGUACGGAACG [U3G C30U G48A], the yeast fitness was at most 0.5.

With GUGCCGUUGGCGUAAUGGUAACGCAUCUCCCUCCUAAGGAGAAGCCUGCGGGUUCGAGUCCCGUACGGUACG [U3G G25A A45C A69U], the yeast fitness turned out to be 0.814.

Take GUGCCGUCGGCGUAAUGGUAACGCGUCUCCCUCCUAAGGAGAAGACUGCCGGUUCGAGUCCCGUACGCAACG [U3G U8C G50C G68C]: the yeast fitness was at most 0.5.

With GUGCCGUAGGCGUAAUGGUAACGCGUCUCCAUCCUAAGGAGAAGACUGCGGGUUCGAGUCCCGUACGGCGCG [U3G U8A C31A A69C A70G], the yeast fitness is at most 0.5.

With GUGCCGUUGGCGUAACGGUAACGCGUCUGCCUCCUAAGGAGAAGACUGCGGGUUCGAGUCCCGUACGGAACG [U3G U16C C29G], the yeast fitness was at most 0.5.

For the variant GUUACGUUGGCGUCAUGGUAACGCGUCUCCCUCCUAAGGAAAAGACUCCGGGUUAGAGUCCCGUCCGGAACG [C4A A14C G41A G48C C55A A65C], the yeast fitness was 0.556.

With GUGCCAUUGGCGUAAUCGUAACGCGUCUCCGUCCUAAGGAGAAGACUGCGGGUUCGAGUCCCGUACGGAACG [U3G G6A G17C C31G], the yeast fitness is at most 0.5.

Consider GUGCCGUUCGCGUAAUGGUAACGCGUCUCCCUCCUAAGGAGAAGACUGCGGGUUCGAGUCCCGUACGGAACG [U3G G9C], for which the yeast fitness was found to be 0.573.

As to GUGCCGUUGGCGUAAUGGUAACGCGUCUCCCUCCUAAGGAGAAGAAUGCGGGUUCGAGUCCCGUACGGAACG [U3G C46A], the yeast fitness was 0.802.

With GUGCCGUUGGCGUAAUGGUAACGCGUCUCCCUCCUAAGGAGAAGAUUGCGGGUUCGAGUCCCGUACGGAACG [U3G C46U], the yeast fitness is 0.903.

On to GUGCCGUUGGCGUAAUGGUAACGCGUCUCCCUCCUAAGAGGAAGACUGCGGGUUCGUGUCCCGUAUGGAACG [U3G G39A A40G A57U C66U], for which the yeast fitness is at most 0.5.

Consider GUGCCGUUGGCGCAAUGGUAACGCGUCUCCCUACUAAGGAGUAGACUGUGGGUUAGAGUCCCGUACGGAACG [U3G U13C C33A A42U C49U C55A], for which the yeast fitness was at most 0.5.

Regarding GUGCCGUUGGCGUAAUGAUAACGCGUCUCCCUCCUAAGGAGAAGACUGCGGGUUCGAGUCCCGUACGGAACG [U3G G18A], the yeast fitness is 0.694.

Take GUGCCGUUGGCGUAAUAGUAACGCGUCUCUCUCCUAAGGAGAAGACUGCGGGUUCGAGUCCCGUACGGUACG [U3G G17A C30U A69U]: the yeast fitness was at most 0.5.

For GUGCCGUUGGCGUAAUCGUAACGCGUCUCCCUCCUAAGGAGUAGACUGCGGGUUCGAGUCCUGUACGGAACG [U3G G17C A42U C62U], the yeast fitness was at most 0.5.

With GUGCCGUUGGCGUAAUGGUAACGCGUCUCCCUCCUAAGGAGAAGACUGCGGGUUCGAGUCCCGUACAGAACG [U3G G67A], the yeast fitness stood at 0.846.

On to GUGCCGUUGGCGUAAUGGUAACGCGUCGCCCUCCUAAGGAGAAGACUGCGGGUUCGAGUCCCGUACGGAACG [U3G U28G], for which the yeast fitness amounted to 0.661.

As to GUGCCGUUGGCGUAAAGGUAACGCGUCUCCCUCCUAAGGAGAAGACUGCGGGUUCGAGUCCCGUACGGAACG [U3G U16A], the yeast fitness is 0.938.

Regarding GUGCCGUUGGCGUAAAGGUAACGCGUCUCCCUCCUAAGGAGAAGUCUGCGGGUUCGAGUCCCGUACGGAGCG [U3G U16A A45U A70G], the yeast fitness was at most 0.5.

As for GUGCCGUUGGCGUAAUGGUAACGCGUCUCCCUUCUAAGGAGGAGACUGCGGGUUCGAGUCACGUACGGAACG [U3G C33U A42G C61A], the yeast fitness was found to be 0.538.

For GUGCCGUUGGCGUAAUGGUAACGCGUCUCCCUCCUAAGGAGAAGACUGCGGGGUCGAGUCCCGUACGGAACG [U3G U53G], the yeast fitness was found to be 0.587.

For GUGCCGUUGGCGUAAUCGUAACGCGUCUCCAUCCCAAGGAGAAGUCUGCGGGUUCGAGUCCCGUACGGAACG [U3G G17C C31A U35C A45U], the yeast fitness was at most 0.5.

Consider GUGCCGUUGGCGUAAUGGUAACGCGUCUCCCUCCUAAGGAGAAGACGGCGGGUUCGAGUGCCGUACGGAACG [U3G U47G C60G], for which the yeast fitness worked out at 0.503.

As for GUGCCGUUGGCGUAAUGGUAACGCGUCUCCCUCCUAAGGAGAACACUGCGGGUUGGAGUCCCGUACGGAACG [U3G G44C C55G], the yeast fitness was at most 0.5.

In the case of GUGCCGUUCGCGUAAUGGUAACGCGUCUCCCUGCUAAGGAGAAGAUUGCGGGUUCGAGUCCCGUACGGAACG [U3G G9C C33G C46U], the yeast fitness was at most 0.5.

Regarding GUGCCGUUGGCGAAAAGGUAACGCGUCUCCCUCCUAAGGAGAAGACUGCGGGUUCGAGUCCCGUACGGAACG [U3G U13A U16A], the yeast fitness is 0.65.

As for GUGCCGUUGGCGUAAUGGUAACGCGUCUCGCUCCUAAGGCGAAGAUUGUGGGUUCGAGUCCCGUACGCAACG [U3G C30G A40C C46U C49U G68C], the yeast fitness is at most 0.5.

For the variant GUUACGUUGGCGUCAUGGUAACGCGUCUCCCUCCUAAGGAGAAGACUGCGGGUUCGAGUCCCGUACGGAGCG [C4A A14C A70G], the yeast fitness is at most 0.5.

For GUGCCGUUGGCGUAAUGGUAACGCGUCUCCCUCCUAAGGAGAAGACUGCGGGUUCGAGUCCCGUACGAAACG [U3G G68A], the yeast fitness worked out at 0.851.

As for GUGCCGUCGGCGUAAUGGUAACGCGUCUCCCUUCUAAGGAGAAGACUGCGGGUUCGAGUCCCGUAAGGAACG [U3G U8C C33U C66A], the yeast fitness was at most 0.5.

For GUGCCGUUGGCGUAAUGGUAACGCGACUCCCUCCUAAGGAGAAGACUGCGGGUUCGAGUCCCGUACGGACCG [U3G U26A A70C], the yeast fitness amounted to 1.27.
